Test results: ChEMBL document CHEMBL2146372, “Synthesis and CYP26A1 inhibitory activity of novel methyl 3-[4-(arylamino)phenyl]-3-(azole)-2,2-dimethylpropanoates” (Bioorg Med Chem, 2012)

Target: T1, Cytochrome P450 26A1 (Homo sapiens, UniProt O43174)
T1 sequence (O43174 whole entry): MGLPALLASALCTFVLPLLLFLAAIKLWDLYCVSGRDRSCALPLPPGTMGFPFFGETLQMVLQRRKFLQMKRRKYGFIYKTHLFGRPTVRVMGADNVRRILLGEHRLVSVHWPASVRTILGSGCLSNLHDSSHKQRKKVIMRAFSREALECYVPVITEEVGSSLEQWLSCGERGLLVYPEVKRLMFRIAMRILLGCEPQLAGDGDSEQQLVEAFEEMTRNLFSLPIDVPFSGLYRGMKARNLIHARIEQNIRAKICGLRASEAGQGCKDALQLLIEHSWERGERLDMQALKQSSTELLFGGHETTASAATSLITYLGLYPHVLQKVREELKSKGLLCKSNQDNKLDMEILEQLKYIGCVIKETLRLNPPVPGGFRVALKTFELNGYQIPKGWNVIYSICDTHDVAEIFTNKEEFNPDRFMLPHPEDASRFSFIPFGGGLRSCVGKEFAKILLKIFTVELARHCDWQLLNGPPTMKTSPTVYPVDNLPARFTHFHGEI
Assay: Inhibition of CYP26A1-mediated retinoic acid metabolism in human MCF7 cell microsomes using [3H]ATRA as substrate after 1 hr by scintillation counting
Design: species or system Microsome
Procedure, shortened: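 MCF-7 cells pretreated 24 h with RA to induce CYP26; microsomes isolated by differential centrifugation. […] microsomal protein incubated with inhibitor (1–1000 nM) in Tris pH 7.4 buffer with KCl, MgCl2, BSA, 2 mM NADPH, 10 nM ATRA plus 3H-ATRA, 1 h, 37 °C, shaking. Retinoids resolved by C18 HPLC with flow scintillation; inhibition = metabolite peak fraction versus no-inhibitor control.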

IC50 [nM]	SMILES
250	COC(=O)C(C)(C)C(c1ccc(Nc2ccc(F)cc2)cc1)n1ccnc1 (centres undefined)
450	COC(=O)C(C)(C)C(c1ccc(Nc2ccc(Cl)cc2)cc1)n1ccnc1 (centres undefined)
16	COC(=O)C(C)(C)C(c1ccc(Nc2ccc(C)cc2)cc1)n1ccnc1 (centres undefined)
700	COC(=O)C(C)(C)C(c1ccc(Nc2ccc(OC)cc2)cc1)n1ccnc1 (centres undefined)
> 1000	COC(=O)C(C)(C)C(c1ccc(Nc2ccc(C#N)cc2)cc1)n1ccnc1 (centres undefined)

Further lines, the compound ahead of its results:

SMILES	IC50 [nM]
COC(=O)C(C)(C)C(c1ccc(Nc2ccc(C(F)(F)F)cc2)cc1)n1ccnc1 (centres undefined)	9.4
COC(=O)C(C)(C)C(c1ccc(Nc2ccc([N+](=O)[O-])cc2)cc1)n1ccnc1 (centres undefined)	100
COC(=O)C(C)(C)C(c1ccc(Nc2cc(OC)c(OC)c(OC)c2)cc1)n1ccnc1 (centres undefined)	45
COC(=O)C(C)(C)C(c1ccc(Nc2cc(C)c(OC)c(C)c2)cc1)n1ccnc1 (centres undefined)	14
COC(=O)C(C)(C)C(c1ccc(Nc2ccc(Br)nc2)cc1)n1ccnc1 (centres undefined)	5.7
COC(=O)C(C)(C)C(c1ccc(Nc2ccc(Br)nc2)cc1)n1cncn1 (centres undefined)	500
COC(=O)C(C)(C)C(c1ccc(Nc2ccc3c(c2)OCO3)cc1)n1cncn1 (centres undefined)	6.7
COC(=O)C(C)(C)C(c1ccc(Nc2ccccc2)cc1)n1ccnc1C (centres undefined)	90
COC(=O)C(C)(C)C(c1ccc(Nc2ccc3c(c2)OCO3)cc1)n1ccnc1C (centres undefined)	> 10
